Source: PubChem BioAssay
Only some compounds are listed: those with a hit (about 0.63% of all), similar ones and a draw of the others.
IDE act: boosts human insulin-degrading enzyme activity in HEK cells; P14735; FAbeta-B cleavage, fluorescence polarization; 0% vehicle, 100% cell-free pure enzyme wells; activation, % at 5.96 µM; 340,000 compounds, 0.073% hits;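 active = activation above the mean of all tested compounds plus 3 SD, set per screening campaign, cut at about 17% in these data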
TRPN1 ag: zebrafish TRPN1 (NompC) channel agonism; 220,000 compounds, 0.18% hits; HEK293 zebrafish TRPN1-YFP, Fluo-8 calcium fluorescence; 100% = response to 87 µM carbachol; AID 1424; activation, % at 3 µM;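 active = activation above its plate's cutoff, the mean activation of test wells on that plate plus 3 SD, cut at about 19% in these data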;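 also: 0% = DMSO alone and 100% = 87 µM carbachol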
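Material: zebrafish TRPN1-YFP in HEK293 cells; Doses: single test compound dose, 3 µM nominal, 0.3% DMSO; Timing: dye loading 1 h at 37 °C, then 30 min room temperature; Technique: intracellular calcium fluorescence with Fluo-8; Benchmarks: high carbachol 87 µM, low DMSO alone.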
IDE inh: inhibitors of human insulin-degrading enzyme in cells | HEK cells, FAbetaB cleavage, fluorescence polarization | inhibition, % at 5.59 µM | 320,000 compounds, 0.41% hits;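 active = percent inhibition above the average of all tested compounds plus 3 SD, set per screening campaign, cut at about 16% in these data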;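 also: IDE supplied by intact live HEK cells; FP after avidin binding of uncleaved biotin substrate so inhibition keeps polarization high; 0% = DMSO wells and 100% = 60 µM reference IDE inhibitor Ii1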
TRPML3 ag: human mucolipin-3 channel agonism; Q8TDD5; HEK293 TRPML3-YFP, Fluo-8 calcium fluorescence; 100% = the carbachol control signal; activation, % at 3 µM; 220,000 compounds, 0.29% hits;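 active = activation above its plate's cutoff, the mean activation of the plate's test wells plus 3 SD, cut at about 12% in these data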;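 also: 0% = DMSO only wells and 100% = carbachol wells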
Target sequence (Q8TDD5 whole entry, looked up): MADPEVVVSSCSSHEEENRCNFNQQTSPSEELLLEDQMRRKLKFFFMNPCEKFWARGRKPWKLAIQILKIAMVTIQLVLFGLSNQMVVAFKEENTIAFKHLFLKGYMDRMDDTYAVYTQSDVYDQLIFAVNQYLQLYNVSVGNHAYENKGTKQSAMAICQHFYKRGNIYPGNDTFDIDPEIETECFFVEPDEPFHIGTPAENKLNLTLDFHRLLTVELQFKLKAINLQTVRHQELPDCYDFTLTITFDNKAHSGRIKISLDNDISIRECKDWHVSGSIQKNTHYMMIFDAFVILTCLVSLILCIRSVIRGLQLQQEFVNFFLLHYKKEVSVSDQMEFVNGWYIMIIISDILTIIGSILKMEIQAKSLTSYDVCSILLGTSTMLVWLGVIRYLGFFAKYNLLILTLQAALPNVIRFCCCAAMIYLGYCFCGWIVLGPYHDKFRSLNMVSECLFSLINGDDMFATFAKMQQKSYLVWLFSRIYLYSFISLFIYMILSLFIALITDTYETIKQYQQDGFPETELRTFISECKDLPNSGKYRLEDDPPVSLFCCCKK
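Test system: TRPML3-YFP stable HEK293 cells. Doses: single point at 3 µM. Incubation: dye loading 1 h 37 °C then 30 min ambient, 125 s read. Signal: Fluo-8 calcium dye fluorescence, ex 470-495, em 515-575 nm. Measure: percent activation from peak-to-basal fluorescence ratio, scaled between DMSO and carbachol.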
IDE inh confirm: confirmation of human insulin-degrading enzyme inhibitors in cells | shares compounds with IDE inh | HEK cells, FAbetaB cleavage, fluorescence polarization | inhibition, % at 5.59 µM | 1,200 compounds, 51% hits | AID 435028;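 active = mean inhibition across triplicate wells above the cutoff set by the earlier primary insulin-degrading enzyme screen, cut at about 16% in these data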;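 also: 0% = DMSO wells and 100% = 60 µM reference IDE inhibitor Ii1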
HEK cytotox: kills HEK cells in IDE inhibitor counter-screen. inhibition, % at 5.59 µM. 1,200 compounds, 28% hits. AID 449730. shares compounds with IDE inh. HEK293 cytotoxicity, ATP luminescence; in the data active = inhibition above about 22%;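 also: 0% = vehicle wells and 100% = reference cytotoxic drug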
Numbers without * were called inactive.

What do the screens show for `O=S(=O)(NC1=NCCC1)c1cccc(NC(=S)NCCc2ccccc2)c1`?
IDE act: -3.7; TRPN1 ag: -0.4; IDE inh: 22.5*; TRPML3 ag: 0.4; IDE inh confirm: 10.6; HEK cytotox: 6.4

How did Cn1nc(C(=O)NNC(=O)c2ccccc2Br)c2ccccc2c1=O do in these assays?
IDE act: 3.4

What do the screens show for `COc1cccc(-c2nn(C)c3sc(C(=O)Nc4ccc5c(c4)OCCO5)cc23)c1`?
IDE act: -14.9; TRPN1 ag: 1.2; IDE inh: 24.9*; TRPML3 ag: -0.3; IDE inh confirm: 8.6; HEK cytotox: 20.4

What do the screens show for `Cc1ccc(NC(=O)C2(NC(=O)c3ccccn3)CCCCC2)cc1Br`?
IDE act: 5.7; TRPN1 ag: -1.9; IDE inh: 2.0; TRPML3 ag: 0.0

How did Cc1ccc(C(=O)N2CCN(c3ncnc4c(C)csc34)CC2)cc1 do in these assays?
IDE act: -4.5; TRPN1 ag: 4.4; IDE inh: 18.6*; TRPML3 ag: 1.3; IDE inh confirm: 7.2; HEK cytotox: 17.3

How did COc1ccccc1N/C(N)=N/c1nc(C(F)(F)F)cc(=O)[nH]1 do in these assays?
IDE act: -9.1; TRPN1 ag: 2.3; IDE inh: 18.4*; TRPML3 ag: 0.8; IDE inh confirm: 7.3; HEK cytotox: 11.8

How did CCOc1ccc(S(=O)(=O)N2CCOCC2)c2ccccc12 do in these assays?
IDE act: 4.0; IDE inh: 7.4

How did CCN(CC)c1ccc(/C=C/C(=O)C2C(=O)C=C(C)OC2=O)cc1 (configuration not stated) do in these assays?
IDE act: -142.1; TRPN1 ag: 34.8*; IDE inh: 64.2*; TRPML3 ag: 16.2*; IDE inh confirm: 95.5*; HEK cytotox: 12.6

Results for Nc1ccc2nc3c(=O)n(CCc4ccccc4)c(=O)[nH]c3nc2c1 ?
TRPN1 ag: 90.8*; IDE inh: 32.5*; TRPML3 ag: 22.8*; IDE inh confirm: 63.2*; HEK cytotox: 13.8

Results for COc1ccc(/C=c2\s/c(=C/C(=O)c3ccc(C)cc3)[nH]c2=O)c(OC)c1 ?
IDE act: -67.2; TRPN1 ag: 2.2; IDE inh: 88.3*; TRPML3 ag: 1.7; IDE inh confirm: 111.8*; HEK cytotox: 11.8

How did COc1ccc(-c2cc(C(=O)Nc3cc(Br)ccc3O)no2)cc1 do in these assays?
IDE act: 1.4; IDE inh: 0.8

Results for CC(=O)c1ccc(S(=O)(=O)N(C)CC(=O)NCC2CCCCC2)cc1 ?
IDE act: 3.7; IDE inh: -4.4

How did c1ccc(CNc2ccccn2)cc1 do in these assays?
IDE act: 0.2; IDE inh: 3.3

What do the screens show for `COc1ccc(C(=O)Nc2c(N)nc[nH]c2=O)cc1`?
IDE act: 3.1; IDE inh: -2.3

How did COc1ccc(/C=N/NC(=O)c2ccc(-c3ccccc3)cc2)cc1O do in these assays?
IDE act: -9.8; TRPN1 ag: -0.7; IDE inh: 9.7; TRPML3 ag: -0.3

How did Cc1cccc(Nc2ncnc3c2cnn3Cc2ccccc2)c1 do in these assays?
IDE act: -4.5; TRPN1 ag: -0.8; IDE inh: -2.0; TRPML3 ag: -1.0

Results for Cc1ccc(C(=O)/C=C/c2cc(Br)cc(Br)c2O)o1 ?
IDE act: -12.8; IDE inh: 16.5*; IDE inh confirm: 26.5*; HEK cytotox: 20.9

Results for C=CCC[C@H](Cc1ccc(F)cc1)C(=O)OC[C@@H](Cc1c[nH]c2ccccc12)NC(=O)[C@H](CC=C)CC(=O)N(CCO)Cc1ccccc1 ?
IDE act: 4.4; IDE inh: -0.9

How did c1ccc2c(c1)oc1c(N3CCN(Cc4ccc5c(c4)OCO5)CC3)ncnc12 do in these assays?
IDE act: -5.7; TRPN1 ag: 2.3; TRPML3 ag: 0.1
